Compound activity (PubChem BioAssay)
Exocytosis inh – blocks lytic granule exocytosis | TALL-104 LAMP-1 surface exposure, flow cytometry; cells stimulated with thapsigargin and PMA | hit rate 0.66% among 360,000 | inhibition, % at 10 µM;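 active = inhibition above about 55%, limit read from the data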
ABHD5-PLIN5 inh – ABHD5-PLIN5 protein interaction inhibition; Q00G26+Q8WTS1; Split G. princeps luciferase complementation, luminescence, 4 h; inhibition, % at 4 µM; hit rate 0.78% among 360,000;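 active = inhibition above the mean inhibition across every tested compound plus 3 SD, cut at about 22% in these data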;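 note: 0% = DMSO only wells and the 100% control is not disclosed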
PfG6PD inh – PfG6PD (Plasmodium falciparum) enzyme inhibition; PfGluPho enzyme, NADPH resazurin-diaphorase fluorescence; inhibition, % at 20 µM; hit rate 0.78% among 350,000; AID 504690;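 active = inhibition reaching at least a set limit at 20 µM in the primary screen, cut at about 59% in these data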;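 note: 0% = DMSO wells with substrate and 100% = DMSO wells lacking glucose-6-phosphate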
HKDC1 inh – blocks human hexokinase HKDC1 activity; Q2TB90; recombinant HKDC1, G6PDH/diaphorase resazurin coupled fluorescence; inhibition, % at 20 µM; hit rate 0.16% among 340,000; AID 493160;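 active = inhibition above about 35% when tested at 20 µM, limit read from the data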;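 note: plate controls were DMSO wells with enzyme for no effect and DMSO wells lacking enzyme for full effect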
Target sequence (Q2TB90 whole entry, looked up): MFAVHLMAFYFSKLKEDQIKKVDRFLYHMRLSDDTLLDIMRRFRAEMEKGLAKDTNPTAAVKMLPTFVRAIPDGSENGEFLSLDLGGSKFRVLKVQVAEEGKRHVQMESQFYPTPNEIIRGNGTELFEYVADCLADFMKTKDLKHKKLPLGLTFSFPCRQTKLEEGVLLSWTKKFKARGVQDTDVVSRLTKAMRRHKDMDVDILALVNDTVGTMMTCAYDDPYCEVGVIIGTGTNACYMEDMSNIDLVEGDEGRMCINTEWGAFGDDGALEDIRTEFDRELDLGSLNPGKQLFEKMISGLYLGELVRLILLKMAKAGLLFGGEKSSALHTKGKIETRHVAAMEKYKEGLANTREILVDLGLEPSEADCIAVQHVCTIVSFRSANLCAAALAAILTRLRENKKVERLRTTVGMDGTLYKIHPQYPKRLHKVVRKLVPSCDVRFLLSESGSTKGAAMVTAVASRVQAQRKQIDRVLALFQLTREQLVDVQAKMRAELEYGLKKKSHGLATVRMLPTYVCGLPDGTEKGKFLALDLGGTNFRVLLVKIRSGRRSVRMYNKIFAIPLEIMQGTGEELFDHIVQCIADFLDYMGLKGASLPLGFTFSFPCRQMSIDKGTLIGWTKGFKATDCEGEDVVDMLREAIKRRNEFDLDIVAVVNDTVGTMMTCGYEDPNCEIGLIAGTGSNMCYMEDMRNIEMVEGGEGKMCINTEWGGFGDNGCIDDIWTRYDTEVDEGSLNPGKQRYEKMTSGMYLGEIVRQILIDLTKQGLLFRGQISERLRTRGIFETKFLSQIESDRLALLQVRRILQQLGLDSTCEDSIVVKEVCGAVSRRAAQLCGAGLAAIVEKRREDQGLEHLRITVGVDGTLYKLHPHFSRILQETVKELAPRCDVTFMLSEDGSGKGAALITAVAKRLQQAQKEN
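System: Recombinant HKDC1 hexokinase | Amount: HKDC1 at 5 µg/mL | Reagent: Glucose with 1 mM ATP | Doses: Single 20 µM dose | Incubation: Reaction time 90 min, room temperature, protected from light | Signal: Coupled resazurin fluorescence, excitation 525 nm, emission 613 nm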
ABHD5 PLIN5 conf – confirmation of human ABHD5-PLIN5 interaction inhibitors; shares compounds with ABHD5-PLIN5 inh; biochemical ABHD5-PLIN5 interaction, luminescence; inhibition, % at 4 µM; hit rate 67% among 2,200; AID 651612; in the data active = inhibition above about 23%;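 note: 0% = DMSO vehicle wells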
HNF4 counter – HNF4 split-luciferase signal hit, counter-screen | shares compounds with ABHD5-PLIN5 inh | HNF4 dimerization, luminescence, biochemical | inhibition, % at 4 µM | hit rate 77% among 2,200;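 active = mean inhibition across replicate wells exceeding the computed hit threshold, cut at about 13% in these data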;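 note: light from luciferase halves that rejoin when HNF4 fusion proteins dimerize; 0% = DMSO only wells and the 100% control is not given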
Numbers without * were called inactive; . = no result shown. Hits are enriched below; roughly 2.2% of the tested compounds scored in any of these assays.

SMILES	Exocytosis inh	ABHD5-PLIN5 inh	PfG6PD inh	HKDC1 inh	ABHD5 PLIN5 conf	HNF4 counter
CCN1C(=O)[C@H]2[C@@H](c3ccc(OC)cc3)N3C(=O)CN(CCOC)C(=O)[C@@]3(Cc3ccccc3)[C@H]2C1=O	-5	2	6	-1	.	.
COC(=O)C1=C(C)NC2=C(C(=O)CCC2)C1c1ccc(-c2ccsc2C(=O)OC)o1 (stereo not given)	15	24*	15	4	8	10
Cc1[nH]c(=S)c(C#N)c(C)c1Cc1ccccc1	1	-9	51	5	.	.
O=C(CCCn1cc([N+](=O)[O-])cn1)NC1CCCCCC1	-1	99*	-9	2	-5	5
O=C(CN1CCC2(CC1)OCCO2)c1ccc2cc[nH]c2c1	0	102*	-4	1	5	10
CSC1=NSC2=NC(=O)/C(=C\c3coc4ccccc4c3=O)C(=N)N12	-1	-9	-24	5	.	.
COc1ccc(/C=C2\CN(Cc3ccccc3)C/C(=C\c3ccc(OC)c(O)c3)C2=O)cc1O	67*	72*	13	10	93*	86*
C=C1C(=O)OC2CC1C(OC(C)=O)CC(C)=CCCC(C)=CCCC2(C)O (stereo not given)	2	61*	.	.	83*	66*
O=C(C(Br)=Cc1ccccc1)c1ccccc1	17	51*	17	14	83*	98*
CC(C)CCNC(=O)c1onc(CSc2nc3ccccc3[nH]2)c1C(=O)NCCC(C)C	10	8	23	-1	.	.
O=S(=O)(C/C(=C/CO)S(=O)(=O)c1ccccc1)c1ccccc1	22	65*	18	-4	95*	92*
O=C(NCc1ccccc1)C(c1ccccc1F)n1c(=O)c(-c2ccco2)nc2ccccc21 (stereo not given)	1	67*	.	.	69*	32*
Cn1c(=O)c2c(ncn2CC(=O)Nc2cc(S(=O)(=O)N3CCCCC3)ccc2O)n(C)c1=O	5	0	1	-5	.	.
O=C1C(=Cc2ccco2)CCCC1=Cc1ccco1	6	39*	27	8	53*	63*
CCc1ccc(CN2CCCC(CCC(=O)N3CCN(c4ccccn4)CC3)C2)o1 (stereo not given)	7	6	-11	-2	.	.
CCOc1ccc(N(CC(=O)N2CCOCC2)S(=O)(=O)c2ccc(F)cc2)cc1	0	-5	0	-5	.	.
CC(=O)c1cccc(NC(=S)Nc2cccc3ccccc23)c1	0	-11	24	5	.	.
Cc1cccc(C(=O)Nc2ccc(O)cc2)c1	-1	0	21	-2	.	.
COc1ccc(/C=C(/C(=O)c2cccs2)N2C=CC=CC2=C(C#N)C#N)cc1	44	33*	56	10	59*	81*
O=C(CSc1nnc(COc2ccc(Cl)cc2)o1)NC1CC2CCC1C2 (stereo not given)	12	1	-2	2	.	.
Nc1ccccc1Sc1c[nH]c2ccccc12	10	-6	-5	2	.	.
COC(=O)c1cc(CSc2nc3ccccc3c(=O)n2C)oc1C	2	-2	-1	0	.	.
CCOC(=O)c1cnc2ccc(Br)cc2c1NCC(C)O (stereo not given)	0	-2	25	-7	.	.
O=C(CN1CC(=O)Nc2ccccc21)NCCc1ccc(Cl)cc1Cl	-1	11	13	-9	.	.
O=C1CC(c2ccccc2)Oc2ccccc21 (stereo not given)	-4	12	-5	3	.	.
SMILES	Exocytosis inh	ABHD5-PLIN5 inh	PfG6PD inh	HKDC1 inh	ABHD5 PLIN5 conf	HNF4 counter
COC(=O)c1ccc(NC(=O)CCc2nnc3ccc(NCc4ccco4)nn23)cc1	2	57*	0	0	14	14*
COCCN1CCN(C(=O)C2CCC(=O)N(CCc3cccc(F)c3)C2)CC1 (stereo not given)	4	7	-5	-4	.	.
Cc1nc2oc3c(NCC4CCCO4)ncnc3c2c2c1COC(C)(C)C2 (stereo not given)	-1	1	13	18	.	.
CC(=O)OC1CCC2C3CCC4OC(=O)CCC4C3CCC12C (stereo not given)	3	5	-1	-1	.	.
CN(C)c1ccc(-n2cccc2/C=C/[N+](=O)[O-])cc1	-1	52*	5	10	82*	71*
C=C1C(=O)[C@]23C[C@H]1CC[C@H]2[C@]1(C)[C@@H](O)CC[C@@](C)(C(=O)O)[C@H]1C[C@@H]3O	0	31*	.	.	33*	89*
CCOC(=O)c1c(CSC(=N)N)n(-c2ccc(C)cc2)c2cc(Br)c(OC(C)=O)cc12	19	31*	13	9	33*	30*
Cc1cc(C(=O)NCc2ccco2)c2ccccc2n1	0	7	4	-4	.	.
CCCCCC(=O)NC(NC(=S)N1CCOCC1)C(Cl)(Cl)Cl (stereo not given)	-1	6	-6	-4	.	.
COC(=O)c1ccc(Cn2cc(/C=C\[N+](=O)[O-])c3ccccc32)o1	17	43*	-6	12	88*	46*
COc1ccc(OC)c(NC(=O)Nc2c(O)ccc3ccccc23)c1	1	-12	53	17	.	.
CCc1cccc(NS(=O)(=O)c2c(C)[nH]c(=O)[nH]c2=O)c1	13	-10	-4	-4	.	.
C=C1C(=O)[C@]23C[C@H]1CCC2[C@@]1(C)C(C[C@@H]3O)[C@](C)(C(=O)O)C[C@H](O)[C@@H]1O (stereo not given in full)	0	38*	.	.	38*	83*
Cn1cnc([N+](=O)[O-])c1S(=O)(=O)Oc1ccccc1	0	62*	16	3	75*	95*
O=c1nc(N/N=C/C=C/c2ccccc2)cn[nH]1	-3	-2	1	-4	.	.
CN(C)C(=O)c1c(C(F)(F)F)nn(C)c1Cl	0	-1	0	5	.	.
COc1ccccc1-c1cc(C(F)(F)F)nc(S(C)(=O)=O)n1	19	44*	-15	3	67*	86*
Cc1cccn2cc(-c3c[nH]c4ccccc34)nc12	5	4	49	-4	.	.
CCN(CC)CCc1nc(-c2ccccc2)no1	-2	56*	-11	-3	84*	43*
CN(C)CCCN(C(=O)c1ccco1)c1nc2ccc(Cl)cc2s1	12	24*	1	-7	18	10
O=C(C1CCN(S(=O)(=O)c2ccc(Cl)cc2)CC1)N1CCC1	-10	52*	-8	-2	1	-2
COc1cc(S(=O)(=O)N2CC(=O)Nc3ccccc32)ccc1NC(C)=O	3	1	14	2	.	.
CCOC(=O)Nc1ccc2c(c1)N(C(=O)CCN1CCOCC1)c1ccccc1S2=O (stereo not given)	0	27*	4	-1	6	42*
CC(C)c1ccc(NC(=O)c2csnn2)cc1	-2	24*	14	2	0	3
CC1(C)c2ccccc2N2CC(=O)N[C@@]21/C=C/C=C/c1ccccc1	2	34*	18	0	5	9
O=C(OCC(=O)N1N=C(c2ccc(Cl)cc2)CC1c1ccco1)c1cccnc1 (stereo not given)	11	49*	22	3	29*	26*
